TAAR1 ag: human TAAR1 agonists, primary screen, Fluo-8 calcium fluorescence, CHO RD-HGA16 cells | vehicle wells 0%, saturating PEA agonist 100% | activation, % at 3 µM | actives 0.99% (n = 360,000) | AID 624467, 2012;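 active means activation above the mean activation of all test compounds in the run plus 3 SD, cut at about 38% in these data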
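Test system: RD-HGA16 (CHO) cells co-expressing Gα16 and hTAAR1 | Doses: Single dose, 3 µM | Schedule: 17-24 h seeding, 75 min 37 °C dye, 30 min RT | Evaluation: % activation from peak over basal fluorescence ratio, DMSO-to-PEA scaled | Technique: Kinetic Fluo-8 calcium fluorescence | Benchmarks: Low control DMSO, high control PEA (EC100)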
OX1R antag-1: OX1R (HCRTR1) antagonists, primary screen, fluorescence, CHO/OX1R cells, Fluo-8 calcium, orexin A. actives 0.43% (n = 330,000). Fluo-8 calcium fluorescence. inhibition, % at 5 µM. Orexin/Hypocretin receptor type 1 (Homo sapiens), O43613;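 active means inhibition above its plate's threshold, mean inhibition of all tested compounds on the plate plus 3 SD, cut at about 37% in these data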;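 further: 0% = orexin A challenge wells and 100% = SB-334867-A antagonist wells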
Target sequence (O43613 whole entry, looked up): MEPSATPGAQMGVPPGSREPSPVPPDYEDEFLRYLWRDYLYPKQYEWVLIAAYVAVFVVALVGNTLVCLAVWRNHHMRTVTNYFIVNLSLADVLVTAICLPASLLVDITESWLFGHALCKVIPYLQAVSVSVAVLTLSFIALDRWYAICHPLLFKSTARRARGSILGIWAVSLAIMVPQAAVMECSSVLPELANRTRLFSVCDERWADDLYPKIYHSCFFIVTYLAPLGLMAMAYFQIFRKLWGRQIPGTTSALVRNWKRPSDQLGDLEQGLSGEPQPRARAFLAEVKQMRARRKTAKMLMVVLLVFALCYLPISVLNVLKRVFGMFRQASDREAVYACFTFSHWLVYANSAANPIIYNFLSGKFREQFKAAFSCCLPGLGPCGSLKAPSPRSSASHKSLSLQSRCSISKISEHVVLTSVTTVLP
GalR3 antagonist: GalR3 antagonists in HEK293 cells, primary screen, cell-based, fluorescence readout; HEK293 GalR3-CNG cAMP membrane potential fluorescence; galR3 body fused to GalR1 C-terminus; inhibition, % at 3 µM; Galanin receptor type 3 (Homo sapiens), O60755; actives 0.44% (n = 360,000);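 active means inhibition above the screen-wide average plus 3 SD, cut at about 13% in these data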;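 further: forskolin and galanin both at EC90 stimulate the cells; cAMP rise reported by CNG channel membrane potential dye signal; 0% = forskolin plus galanin with DMSO and 100% = forskolin alone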
CHO parental Ca: ATP-evoked calcium signal inhibitors, parental CHO, primary screen, counter-screen for OX1R antagonist project, cell-based, fluorescence, Fluo-8 calcium dye; AID 463079, 2010; inhibition, % at 5.6 µM; actives 0.63% (n = 330,000); parental CHO-K1, ATP-induced calcium, Fluo-8 fluorescence;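 active means inhibition above that plate's mean sample inhibition plus 3 SD, cut at about 26% in these data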;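 further: 0% = ATP-challenged DMSO wells and 100% = DMSO wells without ATP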
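test system = CHO parental line | reagent = ATP stimulus | measured by = intracellular calcium via Fluo-8 no-wash fluorescent dye | control set = ATP and no-ATP DMSO wells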
TAAR1 antag: human TAAR1 antagonists, primary screen, Fluo-8 calcium fluorescence, CHO RD-HGA16 cells. Trace amine-associated receptor 1 (Homo sapiens), Q96RJ0. antagonist. inhibition, % at 3 µM. actives 1.5% (n = 360,000). AID 624466, 2012;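 active means inhibition above a per-plate cutoff, the mean inhibition of test compounds on that plate plus 3 SD, cut at about 49% in these data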;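 further: 0% = DMSO plus EC80 beta-PEA response and 100% = DMSO alone without agonist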
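Test system – hTAAR1-expressing CHO RD-HGA16 cells, Gα16-coupled · Reagent – β-PEA at EC80 concentration, post-compound challenge · Compound dosing – 3 µM, single point · Timing – 140 s kinetic read after compound, 140 s after agonist · Detection – Fluo-8 intracellular calcium dye fluorescence, real-time kinetic reads · Control set – DMSO and EC80 PEA controls · Repeats – n of 1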
OX1R antag-2: antagonists of human orexin 1 receptor (OX1R); Orexin/Hypocretin receptor type 1 (Homo sapiens), O43613; inhibition, % at 6.6 µM; actives 1.8% (n = 330,000); OX1R-expressing cells, FRET antagonist read-out; AID 485270, 2010; in the data active means inhibition mostly above about 38%, no sharp cut-off; inactive means mostly below about 40%;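 further: 0% = agonist challenge alone and 100% = reference antagonist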
TAAR1 ag confirm: human TAAR1 agonists, retest of hits, confirmation, Fluo-8 calcium fluorescence, CHO RD-HGA16 cells; shares compounds with TAAR1 ag; scaled: DMSO 0%, maximal phenethylamine 100%; activation, % at 3 µM; actives 82% (n = 2,400); AID 651783, 2012;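 active means activation above a cutoff set at the run's mean compound activation plus 3 SD, cut at about 39% in these data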
Ga16 ag counter: nonselective calcium mobilization agonists, CHO-Ga16 cells, counter-screen for hTAAR1 agonist project, cell-based, fluorescence, CHO-Ga16 parental line; shares compounds with TAAR1 ag; Fluo-8 calcium fluorescence; normalized to maximal ATP response, DMSO zero; activation, % at 3 µM; actives 50% (n = 2,400); AID 651787, 2012;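 active means activation above the run cutoff, the mean activation over all tested wells plus 3 SD, cut at about 12% in these data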;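 further: 0% = DMSO wells and 100% = maximal ATP response on the peak over basal ratio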
TAAR1 desens: TAAR1 desensitization by agonist hits, confirmation, counter-screen for TAAR1 agonist project, cell-based, fluorescence, tachyphylaxis. AID 651951, 2012. inhibition, % at 3 µM. CHO RD-HGA16 hTAAR1, Fluo-8 calcium, beta-PEA response inhibition. actives 46% (n = 2,400). shares compounds with TAAR1 ag;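 active means inhibition above the run cutoff, the mean inhibition of all test compounds plus 3 SD, cut at about 49% in these data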;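 further: beta-PEA stimulus applied at its EC80; loss of beta-PEA calcium signal after compound pretreatment read as receptor desensitization; 0% = DMSO with beta-PEA at EC80 and 100% = DMSO alone without agonist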
Ga16 nonsel ant: inhibition of ATP-evoked calcium response in CHO-Ga16 cells, counter-screen for TAAR1 agonist project, cell-based, fluorescence. CHO-Ga16 ATP-induced calcium, Fluo-8 fluorescence. actives 39% (n = 2,400). inhibition, % at 3 µM. AID 651952, 2012. shares compounds with TAAR1 ag;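 active means inhibition above the plate's mean compound inhibition plus 3 SD, computed per plate, cut at about 22% in these data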;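 further: 0% = EC80 ATP with DMSO and 100% = DMSO wells without ATP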
Active calls of the source: *; · = not tested or not shown. Most compounds without a hit are left out; they make up all but 4.3% or so of the library.

SMILES	TAAR1 ag	OX1R antag-1	GalR3 antagonist	CHO parental Ca	TAAR1 antag	OX1R antag-2	TAAR1 ag confirm	Ga16 ag counter	TAAR1 desens	Ga16 nonsel ant
O=C(COc1cccc2cccnc12)N1CCc2ccccc2C1	52*	-26	5	-22	5	27	21	3	11	16
C[C@H](O)[C@@H]1C(=O)N2CCc3c([nH]c4c(-c5ccccc5)cccc34)[C@@H]2C[C@@H]1N(C)C(=S)NCCc1ccccc1	19	·	-6	·	-14	·	·	·	·	·
Cn1c(CN2CCCC2)nc2cc(NC(=O)c3ccc(Cl)cc3)ccc21	0	-43	-5	-16	-3	5	·	·	·	·
Cc1ccc(NC(=O)N2CCc3ccccc3C2)c(C)c1	92*	-17	-1	-9	43	18	66*	3	20	12
COCCCN1C(=O)C(CC(=O)NCc2cccc3ccccc23)CC(C(=O)N2CCCCCC2)=C1C (configuration not stated)	0	·	-1	·	-2	·	·	·	·	·
Nc1ccn([C@@H]2O[C@H](C(=O)N(CCC3=CCCCC3)CC3CC3)[C@@H](O)[C@H]2O)c(=O)n1	3	·	-4	·	-12	·	·	·	·	·
Cc1ccc(-c2nc(S(=O)(=O)c3ccccc3)c(SCC(=O)NCC3CCCO3)o2)cc1 (configuration not stated)	2	-20	-7	-18	1	30	·	·	·	·
COc1ccc(/C=C/c2nc(S(=O)(=O)c3ccccc3)c(N(C)C)o2)cc1	0	8	-9	6	-20	18	·	·	·	·
CCOc1ccc(NC(=O)CN2C(=O)NC(C)(c3ccc(OC(F)F)cc3)C2=O)cc1 (configuration not stated)	99*	32	-7	21	63*	-9	125*	82*	97*	58*
COc1ccc(NS(=O)(=O)c2ccc3c(c2)N(C(C)=O)CC(C)S3)c(OC)c1 (configuration not stated)	7	-8	-9	-1	11	21	·	·	·	·
Cc1ccc(NC(=O)CCn2c(=O)c3cccn3c3ccccc32)c(C)c1	2	-30	-7	-11	12	8	·	·	·	·
O=C(CCCn1c(=S)[nH]c2cc3c(cc2c1=O)OCO3)NCCc1ccccc1Cl	52*	-26	3	-12	-12	20	21	0	8	2
N#C/C(=C\c1ccc(N2CCOCC2)o1)C(=O)Nc1ccc(O)cc1	58*	12	-3	11	31	61*	21	19*	22	28*
Nc1nc(N)c2cc(Sc3ccc(Cl)cc3)ccc2n1	60*	·	-8	·	28	·	65*	40*	56*	40*
OC(c1ccccc1)(c1ccccc1)C1CCN(CCCOc2ccc(-c3cccnc3)cc2)CC1	53*	·	-6	·	37	·	33	21*	30	29*
O=C(NCN1CCc2ccccc2C1)c1ccccc1	82*	0	-2	-6	54*	14	50*	1	21	5
Cc1cc(=O)oc2cc(OCC(=O)N3CCCC3)c(Cl)cc12	20	-20	0	-5	-2	0	·	·	·	·
COc1ccc(C=NCC2COc3ccccc3O2)cc1OC (configuration not stated)	67*	-4	-10	2	14	10	77*	1	76*	6
O=C(NCCCl)c1ccc(OCc2ccccc2)cc1Cl	48*	-11	-11	-9	-3	2	68*	17*	56*	19
O=C(O)c1ccc(N/N=C/C2=Cc3ccccc3OC2)cc1	89*	-3	-1	5	8	-16	54*	39*	33	17
Cc1cccc(NC(=S)NCc2ccc3c(c2)OCO3)c1C	0	-10	0	-11	10	13	·	·	·	·
CC(=O)c1ccc(NC(=S)NC(NC(=O)c2ccco2)C(Cl)(Cl)Cl)cc1 (configuration not stated)	96*	15	6	-12	43	52	106*	29*	80*	21
COC(=O)N1Cc2ccnnc2CC1c1ccccc1-c1ccccc1 (configuration not stated)	1	·	-7	·	-6	·	·	·	·	·
CCOc1ccc(N/C(N)=N/c2nc(C)cc(C)n2)cc1	70*	58*	-15	49*	97*	0	51*	39*	93*	81*
Nc1cnnc(N/N=C\c2ccccc2)c1Cl	46*	-14	-3	-4	-17	11	69*	0	22	5
O=C(C1=C(O)C(=O)N(Cc2cccnc2)C1c1cccc(Oc2ccccc2)c1)c1ccco1 (configuration not stated)	2	-13	-6	-19	-5	4	·	·	·	·
O=C(C1=C(O)C(=O)N(CCc2ccccc2)C1c1ccncc1)c1cc2ccccc2o1 (configuration not stated)	44*	-17	-5	-10	2	33	54*	1	1	4
O=C(NC1CCN(Cc2ccccc2)CC1)c1ccc(CS(=O)c2ccccc2Cl)o1 (configuration not stated)	3	·	-3	·	-12	·	·	·	·	·
Cc1ccc(C)c2[nH]c(=O)c(C(c3nnnn3Cc3ccco3)N3CCc4ccccc4C3)cc12 (configuration not stated)	52*	-15	-2	-16	45	45	58*	3	7	5
Cc1nc2sc(C(c3ccco3)N3CCc4ccccc4C3)c(O)n2n1 (configuration not stated)	76*	-15	0	-20	54*	6	96*	8	70*	4
